rCAG binder: r(CAG) repeat RNA binding; TO-PRO-1 dye displacement fluorescence; inhibition, % at 3 µM; actives 1.3% (n = 370,000); AID 651821;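 active = inhibition above the plate cutoff, the mean of all test compounds on that plate plus 3 SD, cut at about 35% in these data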;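 also: 0% = DMSO alone and 100% = 100 µM mitoxantrone as full dye displacement; higher means more dye released from RNA so lower well fluorescence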
STEP block: blocks human striatal-enriched tyrosine phosphatase; P54829; recombinant STEP, OMFP fluorogenic substrate, fluorescence; inhibition, % at 20 µM; actives 0.25% (n = 360,000); AID 588621;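 active = inhibition at 20 µM, scaled per plate between control wells, above about 37%, limit read from the data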;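 also: 0% = DMSO with enzyme and substrate and 100% = substrate only without enzyme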
Target sequence (P54829 whole entry, looked up): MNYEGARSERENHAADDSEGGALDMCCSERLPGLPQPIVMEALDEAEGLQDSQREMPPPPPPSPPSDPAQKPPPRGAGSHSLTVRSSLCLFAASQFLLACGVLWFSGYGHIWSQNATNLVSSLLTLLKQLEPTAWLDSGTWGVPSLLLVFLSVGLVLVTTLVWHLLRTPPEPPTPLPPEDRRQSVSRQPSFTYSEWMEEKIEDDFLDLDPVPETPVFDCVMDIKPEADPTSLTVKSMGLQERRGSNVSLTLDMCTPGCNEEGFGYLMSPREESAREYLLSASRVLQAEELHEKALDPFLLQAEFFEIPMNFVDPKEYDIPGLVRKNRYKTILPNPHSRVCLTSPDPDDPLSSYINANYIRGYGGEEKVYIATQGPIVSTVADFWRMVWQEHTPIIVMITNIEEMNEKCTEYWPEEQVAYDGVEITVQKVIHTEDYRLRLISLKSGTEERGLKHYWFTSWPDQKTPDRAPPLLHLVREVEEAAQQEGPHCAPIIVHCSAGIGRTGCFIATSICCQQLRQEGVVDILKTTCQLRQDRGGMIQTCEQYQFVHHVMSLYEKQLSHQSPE
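Assay system: isolated STEP enzyme. Buffer or medium: pH 6.0 Bis-Tris with DTT and Tween 20. Also added: fluorogenic phosphatase substrate OMFP at 25 µM final. Dosing: 20 µM, 1% DMSO. Timing: 20 min reaction, room temperature, in the dark. Measured by: fluorescence intensity, excitation 480 nm, emission 540 nm. Evaluation: normalized % inhibition.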
LMPTP inh: LMPTP (human) inhibition; inhibition, % at 20 µM; P24666; recombinant LMPTP-A, OMFP fluorogenic substrate, fluorescence intensity; actives 0.22% (n = 360,000);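 active = compounds that cut the enzyme signal by at least half of the control window in the single-dose screen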;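 also: plate controls were DMSO wells with enzyme plus substrate for no effect and substrate without enzyme for full effect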
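Test system: LMPTP-A phosphatase enzyme. Amount: LMPTP-A at 0.625 nM final in the reaction. Reagent: OMFP substrate, 400 µM final. Times: 50 min at room temperature. Signal: endpoint fluorescence intensity from OMFP dephosphorylation. Read-out basis: % inhibition. Benchmarks: no-enzyme and uninhibited controls.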
Scp1 inh: inhibitors of human Scp-1 phosphatase; inhibition, % at 20 µM; AID 493091; Q9GZU7; actives 0.88% (n = 340,000); Recombinant Scp1, phosphopeptide, malachite green phosphate absorbance;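 active = inhibition above about 50% at 20 µM, limit read from the data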;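 also: plate controls were DMSO wells with enzyme for no effect and wells lacking enzyme for full effect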
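Test system: SCP-1 phosphatase catalytic domain, residues 76-261 | Compound dosing: One concentration, 20 µM, with 1.0% DMSO | Schedule: 45 min room-temperature reaction, 5 min colour, 30 min stabiliser | Detection: Absorbance at 630 nm | Read-out basis: % inhibition of SCP-1 phosphate liberation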
NadD inh: inhibitors of Staphylococcus aureus NadD; AID 602399; purified NadD enzyme, colorimetric absorbance read-out; inhibition, % at 20 µM; actives 0.78% (n = 360,000); in the data active = inhibition above about 26%
Starred values were filed as active, the others as inactive. Sampled rows, rich in hits. Any-hit rate of the full collection: about 2.6%.

Results for O=C(NCCc1ccccc1)OCc1cn(Cc2ccc(F)c(F)c2)nn1 ?
rCAG binder: -2.1

What do the screens show for `CC(Nc1nc(N2CCNCC2)nc2ccccc12)c1ccccc1` (stereo not drawn)?
rCAG binder: -1.8; STEP block: 7.0; LMPTP inh: 85.0*; Scp1 inh: 5.4; NadD inh: 10.6

Results for COc1cccc(NC(=O)Nc2nnc(Cc3ccc(F)cc3)s2)c1 ?
rCAG binder: 7.8; STEP block: 2.5; LMPTP inh: -1.9; Scp1 inh: -3.0; NadD inh: 8.5

What do the screens show for `COc1ccc(OC)c(-c2csc(NC(=O)COC(=O)c3ccc(NC(=O)CC#N)cc3)n2)c1`?
STEP block: -0.4; LMPTP inh: 4.6; Scp1 inh: -7.3; NadD inh: 48.0*

Results for Nc1c(C(=O)N/N=C/c2cccnc2)oc2nc(-c3ccccc3)cc(-c3ccco3)c12 ?
rCAG binder: 5.6; STEP block: -0.5; LMPTP inh: 3.8; Scp1 inh: -6.6; NadD inh: 7.3

Results for C/C(=N\NC(=O)c1ccc(NS(=O)(=O)c2cccs2)cc1)c1ccc(C(C)(C)C)cc1 ?
rCAG binder: 17.3; STEP block: -2.3; LMPTP inh: 0.4; Scp1 inh: -1.2; NadD inh: 4.8

What do the screens show for `CCn1cc(/C=C/c2cc[n+](C)cc2)c2ccccc21`?
rCAG binder: -411.6; STEP block: -13.5; LMPTP inh: 1.2; Scp1 inh: 67.5*; NadD inh: 11.7

How did Nc1c(C(=O)N2CCOCC2)cnn1Cc1ccccc1 do in these assays?
rCAG binder: 5.1

What do the screens show for `CC(C)CC1=C/C(=C/c2ccc(-c3ccccc3)o2)C(=O)O1`?
rCAG binder: 43.5*; STEP block: 4.2; LMPTP inh: 3.8; Scp1 inh: 15.4; NadD inh: 74.4*

Results for O=C(NCc1n[nH]c(=S)n1-c1cccc(Cl)c1)c1ccc(S(=O)(=O)N2CCCC2)cc1 ?
rCAG binder: 10.4; STEP block: -1.3; LMPTP inh: -0.1; Scp1 inh: -6.4; NadD inh: -8.3

Results for Cn1nc(SCC(=O)O)sc1=S ?
rCAG binder: 2.2; STEP block: -1.2; LMPTP inh: -1.4; Scp1 inh: 0.2; NadD inh: 10.2

Results for COc1ccc(/C=C2\SC(=S)N(CCC(=O)Nc3ccc(C(=O)O)cc3)C2=O)cc1OC ?
STEP block: 85.4*; LMPTP inh: 43.7; Scp1 inh: 95.3*; NadD inh: -2.5

Results for Cc1cc(C)c(-c2cc(NC(=O)COC(=O)c3ccc(NC(=O)CC#N)cc3)n(-c3ccccc3)n2)cc1C ?
rCAG binder: -59.9; STEP block: 0.2; LMPTP inh: 3.3; Scp1 inh: 1.8; NadD inh: 53.6*

How did O=C(/C=C/c1ccco1)NC(=S)Nc1ccc(C(=O)O)cc1 do in these assays?
rCAG binder: 18.9; STEP block: 28.2; LMPTP inh: 0.0; Scp1 inh: 52.0*; NadD inh: 2.2

What do the screens show for `Cc1cccc(OCC(=O)Nc2cc(NC(=O)COc3cccc(C)c3C)cc(C(=O)O)c2)c1C`?
rCAG binder: 4.8; STEP block: 2.8; LMPTP inh: 2.8; Scp1 inh: 40.1; NadD inh: 12.0

How did CN1CC=C(c2ccccc2)N(c2ccccc2)C1=O do in these assays?
rCAG binder: 3.3

How did O=c1oc2c3c4c(cc2s1)CCCN4CCC3 do in these assays?
rCAG binder: 2.1; STEP block: 2.7; LMPTP inh: 66.6*; Scp1 inh: 2.7; NadD inh: 26.2

What do the screens show for `COC(=O)c1ccccc1NC(=O)CCS(=O)(=O)c1ccc(Br)cc1`?
rCAG binder: -3.9; STEP block: 22.1; LMPTP inh: 3.7; Scp1 inh: 79.8*; NadD inh: -6.8

Results for COc1ccccc1Nc1nc(-c2cccs2)cs1 ?
rCAG binder: 34.8*; STEP block: 8.9; LMPTP inh: 2.6; Scp1 inh: 0.2; NadD inh: 17.8

How did CCOc1ccc(-c2cc3nc(C4CCN(C(=O)OC(C)(C)C)CC4)c(C(=O)O)cn3n2)cc1 do in these assays?
rCAG binder: 69.6*; STEP block: 3.1; LMPTP inh: 1.1; Scp1 inh: -8.7; NadD inh: 1.4

Screening results deposited in PubChem BioAssay by several laboratories.
